Tested on: Dermatophagoides pteronyssinus
Test: Pesticidal activity against Dermatophagoides pteronyssinus after 24 hrs
Assay type: functional, organism-based
Procedure, shortened: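 D. pteronyssinus reared on 90% yeast powder/10% beard shavings at 25 °C, 75% RH, dark. Compounds in absolute EtOH dried 24 h on 2 cm2 well bottoms; rims glued. 100 mites per well, 24 h at 25 °C, 75% RH, dark. Dead = no movement when prodded. Abbott-corrected mortality; EC50 by linear regression. Seven 2-fold dilutions, 0.01–0.640 g/m2, triplicate, repeated after one week.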

First: O=C(OCc1ccccc1)c1cc2ccccc2oc1=O
Second: O=C(OCc1ccccc1)c1cc(=O)c2ccccc2o1
The EC50 of the first is lower: 0.28 g/m2 for the first, 0.495 g/m2 for the second.

Compared with `Cc1ccc2oc(=O)ccc2c1`, `O=c1ccc2ccccc2o1` [COUMARIN] is lower in EC50: 0.04 g/m2 for the first, 0.032 g/m2 for the second.

`O=C(OCc1ccccc1)c1cccc(O)c1` and `O=C(OCc1ccccc1)c1ccc(O)cc1` are the same in EC50: 0.495 g/m2 for the first, 0.495 g/m2 for the second.

Compared with `O=Cc1cc(C(=O)OCc2ccccc2)ccc1O`, `O=C(OCc1ccccc1)c1ccc(=O)oc1` [BENZYL COUMALATE] is higher in EC50: 0.242 g/m2 for the first, 0.495 g/m2 for the second.

`O=C(OCc1ccccc1)c1ccc2oc(=O)ccc2c1` and `O=C(OCc1ccccc1)c1cccc2oc(=O)ccc12` are the same in EC50: 0.495 g/m2 for the first, 0.495 g/m2 for the second.

`O=C(OCc1ccccc1)c1ccccc1` [BENZYL BENZOATE] and `O=C(OCc1ccccc1)c1ccccc1O` [BENZYL SALICYLATE] are the same in EC50: 0.025 g/m2 for the first, 0.025 g/m2 for the second.

Compared with `O=C(/C=C/c1ccccc1)OCc1ccccc1` [BENZYL CINNAMATE], `Oc1ccccc1CCCc1ccccc1` [CHALCANE] is higher in EC50: 0.18 g/m2 for the first, 0.31 g/m2 for the second.

First: O=C1CCOc2ccccc21 [CHROMANONE]
Second: O=C1CC(c2ccccc2)Oc2ccccc21 (stereo unspecified) [FLAVANONE]
The EC50 of the first is lower: 0.07 g/m2 for the first, 0.09 g/m2 for the second.

Going from `O=c1ccoc2ccccc12` [CHROMONE] to `O=c1cc(-c2ccccc2)oc2ccccc12` [FLAVONE], the EC50 rises from 0.037 g/m2 to 0.5 g/m2.

`c1ccc(C2CCc3ccccc3O2)cc1` (stereo unspecified) [FLAVANE] was tested, and the EC50 was 0.15 g/m2.

For `O=c1cc(O)c2ccccc2o1` [4-HYDROXYCOUMARINS], the EC50 was > 1.5 g/m2.
In the case of `O=c1ccc2ccc(O)cc2o1` [UMBELLIFERONE], the EC50 is reported as > 1.5 g/m2.

Reference: ChEMBL document CHEMBL1146519, “Acaricidal activity of tonka bean extracts. Synthesis and structure-activity relationships of bioactive derivatives” (J Nat Prod, 2003)
